Reference: ChEMBL document CHEMBL4406859, “Antitumor and antiviral activities of 4-substituted 1,2,3-triazolyl-2,3-dibenzyl-L-ascorbic acid derivatives” (Eur J Med Chem, 2019)
The source made the active and inactive calls. No cut-off for these calls is given here.

Experiments:
[1] = test system: Reovirus sp.; assay: Antiviral activity against Reovirus infected in vero cells assessed as reduction in virus-induced cytopathogenicity incubated for 7 days by microscopic analysis; format: functional, organism-based
[2] = test system: Influenza A virus H3N2; assay: Antiviral activity against Influenza A virus (A/HK/7/87(H3N2)) infected in dog MDCK cells assessed as reduction in virus-induced cytopathogenicity incubated for 7 days by MTS assay; format: functional, organism-based; settings: A/Hong Kong/7/1987(H3N2); for EC50: 168 h
[3] = test system: MCF7; assay: Antiproliferative activity against human MCF7 cells assessed as reduction in cell viability incubated for 72 hrs by MTT assay; format: functional, cell-based; settings: MCF7, 72 h
Procedure, shortened: (§1)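 Cells (ATCC) grown in DMEM with 10 FBS, penicillin/streptomycin, 2 mM glutamine, 37 °C, 5 CO2. 5000 cells/well seeded; after 24 h, freshly prepared dilutions at five concentrations (0.01–100 μM) added for 72 h. MTT read-out; absorbance converted to percentage growth by NIH formulas. Two experiments in quadruplicate; IC50 by linear regression.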

[4] = test system: MCF7; assay: Induction of apoptosis in human MCF7 cells assessed as late apoptotic cells at 2 times of cytotoxic IC50 incubated for 48 hrs by annexin V staining based inverted phase contrast fluorescence microscopy (reference value: 10.60 %); format: functional
[5] = test system: HepG2; assay: Antiproliferative activity against human HepG2 cells assessed as reduction in cell viability incubated for 72 hrs by MTT assay; format: functional, cell-based; settings: HepG2, 72 h; procedure, shortened: as §1
[6] = test system: MCF7; assay: Induction of apoptosis in human MCF7 cells assessed as necrotic cells at 2 times of cytotoxic IC50 incubated for 24 hrs by annexin V staining based inverted phase contrast fluorescence microscopy (reference value: 0.84 %); format: functional
[7] = test system: A549; assay: Antiproliferative activity against human A549 cells assessed as reduction in cell viability incubated for 72 hrs by MTT assay; format: functional, cell-based; settings: A549, 72 h; procedure, shortened: as §1
[8] = Cytotoxicity against human HELF cells assessed as minimum cytotoxic concentration by observing alteration in cell morphology incubated for 3 days by microscopic analysis; format: cell-based; settings: HELF cells
Procedure, shortened: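 Read-out is the minimum cytotoxic concentration (MCC): the lowest compound concentration giving a microscopically detectable change in cell morphology. Measured on confluent human embryonic lung (HEL) fibroblast cultures exposed to a range of compound concentrations.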

[9] = test system: Influenza A virus; assay: Antiviral activity against Influenza A virus (A/Ned/378/05(H1N1)) infected in dog MDCK cells assessed as reduction in virus-induced cytopathogenicity incubated for 7 days by MTS assay; format: functional, organism-based; settings: for EC50: Influenza A virus, A/Ned/378/05(H1N1), MDCK, 168 h
[10] = test system: MCF7; assay: Downregulation of NOS2 in human MCF7 cells at cytotoxic IC50 incubated for 24 and 48 hrs by Western blot analysis; format: functional, cell-based
[11] = test system: HeLa; assay: Antiproliferative activity against human HeLa cells assessed as reduction in cell viability incubated for 72 hrs by MTT assay; format: functional, cell-based; procedure, shortened: as §1
[12] = test system: Human alphaherpesvirus 2; assay: Antiviral activity against Herpes simplex virus 2 G infected in human HELF cells assessed as reduction in virus-induced cytopathogenicity incubated for 7 days by microscopic analysis; format: functional, organism-based
[13] = test system: MCF7; assay: Induction of apoptosis in human MCF7 cells assessed as early apoptotic cells at 2 times of cytotoxic IC50 incubated for 24 hrs by annexin V staining based inverted phase contrast fluorescence microscopy (reference value: 0 %); format: functional
[14] = test system: Coxsackievirus B4; assay: Antiviral activity against Human coxsackievirus B4 infected in vero cells assessed as reduction in virus-induced cytopathogenicity incubated for 7 days by microscopic analysis; format: functional, organism-based
[15] = test system: MCF7; assay: Induction of apoptosis in human MCF7 cells assessed as necrotic cells at 2 times of cytotoxic IC50 incubated for 24 hrs by annexin V staining based inverted phase contrast fluorescence microscopy (reference value: 0 %); format: functional
[16] = test system: Influenza A virus; assay: Antiviral activity against Influenza A virus (A/Ned/378/05(H1N1)) infected in dog MDCK cells assessed as reduction in virus-induced cytopathogenicity incubated for 7 days by microscopic analysis; format: functional, organism-based
[17] = test system: SW-620; assay: Antiproliferative activity against human SW620 cells assessed as reduction in cell viability incubated for 72 hrs by MTT assay; format: functional, cell-based; settings: SW-620, 72 h; procedure, shortened: as §1
[18] = test system: Human alphaherpesvirus 1; assay: Antiviral activity against Herpes simplex virus 1 KOS infected in human HELF cells assessed as reduction in virus-induced cytopathogenicity incubated for 7 days by microscopic analysis; format: functional, organism-based; settings: strain KOS
[19] = test system: Influenza B virus; assay: Antiviral activity against Influenza B virus (B/Ned/537/05) infected in dog MDCK cells assessed as reduction in virus-induced cytopathogenicity incubated for 7 days by microscopic analysis; format: functional, organism-based; settings: for EC50: 168 h
[20] = test system: HFF; assay: Cytotoxicity against human HFF cells assessed as reduction in cell viability incubated for 72 hrs by MTT assay; format: cell-based; procedure, shortened: as §1
[21] = test system: MCF7; assay: Upregulation of HIF1alpha in human MCF7 cells at cytotoxic IC50 incubated for 24 and 48 hrs by Western blot analysis; format: functional, cell-based
[22] = test system: HCT-116; assay: Antiproliferative activity against human HCT116cells assessed as reduction in cell viability incubated for 72 hrs by MTT assay; format: functional, cell-based; settings: HCT-116, 72 h; procedure, shortened: as §1
[23] = test system: Influenza A virus H3N2; assay: Antiviral activity against Influenza A virus (A/HK/7/87(H3N2)) infected in dog MDCK cells assessed as reduction in virus-induced cytopathogenicity incubated for 7 days by microscopic analysis; format: functional, organism-based; settings: A/Hong Kong/7/1987(H3N2); for EC50: 168 h
[24] = test system: MCF7; assay: Induction of apoptosis in human MCF7 cells assessed as late apoptotic cells at 2 times of cytotoxic IC50 incubated for 24 hrs by annexin V staining based inverted phase contrast fluorescence microscopy (reference value: […]); format: functional
[25] = test system: CFPAC-1; assay: Antiproliferative activity against human CFPAC-1 cells assessed as reduction in cell viability incubated for 72 hrs by MTT assay; format: functional, cell-based; settings: Homo sapiens, CFPAC-1, 72 h; read-out: IC50; procedure, shortened: as §1
[26] = test system: Human adenovirus 2; assay: Antiviral activity against Human adenovirus 2 infected in human HELF cells assessed as reduction in virus-induced cytopathogenicity incubated for 7 days by microscopic analysis; format: functional, organism-based
[27] = test system: Cytomegalovirus; assay: Antiviral activity against Cytomegalovirus AD169 infected in human HELF cells assessed as reduction in virus-induced cytopathogenicity incubated for 7 days by Giemsa staining based microscopic analysis; format: functional, organism-based; settings: Human betaherpesvirus 5, AD169, HELF, 168 h
Procedure, shortened: (§2)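 Confluent HEL fibroblasts infected with CMV (Davis or AD-169) at 100 PFU/well for 2 h. Residual virus removed, then medium with graded compound concentrations added (duplicate). Incubated 7 days at 37 °C. Cytopathogenicity scored microscopically after ethanol fixation and Giemsa staining. EC50 read from plots of % cytopathogenicity versus concentration.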

[28] = test system: Human alphaherpesvirus 3; assay: Antiviral activity against thymidine kinase positive Varicella zoster virus infected in human HELF cells assessed as reduction in virus-induced cytopathogenicity incubated for 7 days by Giemsa staining based microscopic analysis; format: functional, organism-based; settings: Human alphaherpesvirus 3, HELF, 168 h
[29] = test system: Human alphaherpesvirus 1; assay: Antiviral activity against Herpes simplex virus 1 TK-KOS-ACV infected in human HELF cells assessed as reduction in virus-induced cytopathogenicity incubated for 7 days by microscopic analysis; format: functional, organism-based
[30] = test system: Cytomegalovirus; assay: Antiviral activity against Cytomegalovirus Davis infected in human HELF cells assessed as reduction in virus-induced cytopathogenicity incubated for 7 days by Giemsa staining based microscopic analysis; format: functional, organism-based; settings: Human betaherpesvirus 5, Davis, 168 h; procedure, shortened: as §2
[31] = test system: MCF7; assay: Induction of apoptosis in human MCF7 cells assessed as early apoptotic cells at 2 times of cytotoxic IC50 incubated for 48 hrs by annexin V staining based inverted phase contrast fluorescence microscopy (reference value: 0 %); format: functional
[32] = test system: Human coronavirus 229E; assay: Antiviral activity against Human coronavirus 229E infected in human HELF cells assessed as reduction in virus-induced cytopathogenicity incubated for 7 days by microscopic analysis; format: functional, organism-based
[33] = test system: Human alphaherpesvirus 3; assay: Antiviral activity against thymidine kinase deficient Varicella zoster virus infected in human HELF cells assessed as reduction in virus-induced cytopathogenicity incubated for 7 days by Giemsa staining based microscopic analysis; format: functional, organism-based; settings: Human alphaherpesvirus 3, HELF, 168 h
[34] = test system: Influenza B virus; assay: Antiviral activity against Influenza B virus (B/Ned/537/05) infected in dog MDCK cells assessed as reduction in virus-induced cytopathogenicity incubated for 7 days by MTS assay; format: functional, organism-based; settings: for EC50: 168 h
[35] = test system: Sindbis virus; assay: Antiviral activity against Sindbis virus infected in vero cells assessed as reduction in virus-induced cytopathogenicity incubated for 7 days by microscopic analysis; format: functional, organism-based
[36] = Cytotoxicity against dog MDCK cells assessed as minimum cytotoxic concentration by observing alteration in cell morphology incubated for 3 days by microscopic analysis; format: cell-based, Canis lupus familiaris
[37] = test system: MDCK; assay: (§3) Cytotoxicity against dog MDCK cells assessed as reduction in cell viability incubated for 3 days by coulter counter method; format: cell-based, Canis lupus familiaris; settings: mdck, 72 h
[38] = as §3; format: cell-based, Canis lupus familiaris; settings: MDCK cells

Compound: CCCCCCCCCCc1cn(C[C@H](O)[C@H]2OC(=O)C(OCc3ccccc3)=C2OCc2ccccc2)nn1
- Activity [1]: inactive
- Activity [2]: inactive
- IC50 [3]: 0.08 µM
- Activity [4]: 35.3%
- IC50 [5]: 12.2 µM
- Activity [6]: 8.76%
- IC50 [7]: 6.75 µM
- MCC at 72 h [8]: 20 µM
- Activity [9]: inactive
- Activity [10]: Active
- IC50 [11]: 22.9 µM
- Activity [12]: inactive
- Activity [13]: 0%
- Activity [14]: inactive
- Activity [15]: 11.36%
- Activity [16]: inactive
- IC50 [17]: 45.1 µM
- Activity [18]: inactive
- Activity [19]: inactive
- IC50 [20]: > 100 µM
- Activity [21]: Active
- IC50 [22]: 28.8 µM
- Activity [23]: inactive
- Activity [24]: 1.68%
- IC50 [25]: 40.3 µM
- Activity [26]: inactive
- EC50 [27]: > 4 µM
- EC50 [28]: 7.76 µM
- Activity [29]: inactive
- EC50 [30]: > 4 µM
- Activity [31]: 13.4%
- Activity [32]: inactive
- EC50 [33]: 10.7 µM
- Activity [34]: inactive
- Activity [35]: inactive

Compound: O=C1O[C@H]([C@@H](O)Cn2ccnn2)C(OCc2ccccc2)=C1OCc1ccccc1
- EC50 [2]: 53.9 µM
- IC50 [3]: > 100 µM
- IC50 [5]: > 100 µM
- IC50 [7]: > 100 µM
- EC50 [9]: 35.1 µM
- MCC at 72 h [36]: > 100 µM
- IC50 [11]: > 100 µM
- EC50 ([16]; Influenza A virus, A/Ned/378/05(H1N1), MDCK, 168 h): 75 µM
- IC50 [17]: > 100 µM
- EC50 [19]: > 100 µM
- IC50 [20]: 0.61 µM
- IC50 [22]: > 100 µM
- EC50 [23]: 45 µM
- IC50 [25]: > 100 µM
- CC50 [37]: > 100 µM
- EC50 [34]: > 100 µM

Compound: NC(=O)c1ncn([C@@H]2O[C@H](CO)[C@@H](O)[C@H]2O)n1 [RIBAVIRIN]
- EC50 [2]: 1.4 µM
- MCC at 72 h [8]: > 250 µM
- EC50 [9]: 18.2 µM
- MCC at 72 h [36]: > 100 µM
- EC50 [16]: 8.9 µM
- EC50 [19]: 5.6 µM
- EC50 [23]: 2.3 µM
- CC50 at 72 h [38]: > 100 µM
- EC50 [34]: 4.6 µM
